Measured values reported in ChEMBL document CHEMBL4346669, “Novel nannocystin A analogues as anticancer therapeutics: Synthesis, biological evaluations and structure-activity relationship studies” (Eur J Med Chem, 2019).
The source made the active and inactive calls. The rule behind the calls is not given here.

Key:
A549 [1] = assay: Induction of apoptosis in human A549 cells assessed as increase in Bax protein expression by Western blot analysis; type: functional, cell-based
Method in brief: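 A549 treated 30, 60 and 90 nM for 24 h; lysates normalized by BCA, 30 μg protein denatured in SDS buffer at 100 °C 8 min, SDS-PAGE, PVDF transfer, blocked in 5% milk/TBS-0.05% Tween 2 h, primary antibodies overnight at 4 °C, HRP anti-rabbit IgG 2 h, ECL detection; β-actin loading control.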

A549 [2] = assay: Cell cycle arrest in human A549 cells assessed as accumulation at G2 phase at 90 nM after 24 hrs by propidium iodide/RNase A staining-based flow cytometric analysis (reference value: 30.02%); type: functional
A549 [3] = assay: Induction of apoptosis in human A549 cells assessed as early apoptotic cells at 60 nM after 12 hrs by Annexin-V FITC/propidium iodide staining based flow cytometric analysis (reference value: 0.32%); type: functional
A549 [4] = assay: Induction of apoptosis in human A549 cells assessed as reduction in Bcl-2 expression at 30 to 90 nM by Western blot analysis
A549 [5] = assay: Cell cycle arrest in human A549 cells assessed as accumulation at G1 phase at 30 nM after 24 hrs by propidium iodide/RNase A staining-based flow cytometric analysis (reference value: 57.41%); type: functional
A549 [6] = assay: Inhibition of colony formation in human A549 cells at 5 nM incubated for 3 days followed by further incubation in drug-free medium and measured after 15 days by crystal violet staining-based inverted microscopic analysis; type: functional, cell-based
Method in brief: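 500 A549 cells/well incubated 24 h, then treated with 5, 10 or 20 nM for 3 days, followed by drug-free medium changed every 3 days. At day 15 after plating, colonies fixed in 95% ethanol 15 min, stained with 0.1% crystal violet, counted (colony = over 100 cells); mean ± SD of three independent experiments.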

A549 [7] = assay: Induction of apoptosis in human A549 cells assessed as early apoptotic cells at 90 nM after 12 hrs by Annexin-V FITC/propidium iodide staining based flow cytometric analysis (reference value: 0.32%); type: functional
A549 [8] = assay: Induction of apoptosis in human A549 cells assessed as viable cells at 60 nM after 6 hrs by Annexin-V FITC/propidium iodide staining based flow cytometric analysis; type: functional; conditions: A549, 6 h, read-out: Activity
Method in brief: (§1)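 Time-course: A549 (2×10^5 cells/well, grown overnight) exposed to 60 nM for 6, 12 or 24 h; untreated control. Cells trypsinized, washed in cold PBS, stained 15 min with Annexin V-FITC in binding buffer, then PI, and read by flow cytometry; duplicate experiments.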

A549 [9] = assay: Induction of apoptosis in human A549 cells assessed as late apoptotic cells at 30 nM after 12 hrs by Annexin-V FITC/propidium iodide staining based flow cytometric analysis (reference value: 1.22%); type: functional
A549 [10] = assay: Cell cycle arrest in human A549 cells assessed as accumulation at S phase at 90 nM after 24 hrs by propidium iodide/RNase A staining-based flow cytometric analysis (reference value: 12.57%); type: functional
A549 [11] = assay: Induction of apoptosis in human A549 cells assessed as late apoptotic cells at 60 nM after 24 hrs by Annexin-V FITC/propidium iodide staining based flow cytometric analysis; type: functional; method in brief: as §1
A549 [12] = assay: Induction of apoptosis in human A549 cells assessed as late apoptotic cells at 60 nM after 6 hrs by Annexin-V FITC/propidium iodide staining based flow cytometric analysis; type: functional; method in brief: as §1
A549 [13] = assay: Cell cycle arrest in human A549 cells assessed as accumulation at G2 phase after 24 hrs by propidium iodide/RNase A staining-based flow cytometric analysis; type: functional
MDA-MB-231 = assay: Antiproliferative activity against human MDA-MB-231 cells assessed as reduction in cell viability measured after 72 hrs by MTT assay; type: functional, cell-based; conditions: MDA-MB-231, 72 h
Method in brief: (§2)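 Cells seeded at 5×10^3 per well and cultured overnight, then exposed for 72 h at 37 °C to six concentrations from 10 µM down to 0.0001 µM (from 10 mM DMSO stock diluted in medium; vehicle 1% DMSO in PBS). MTT at 0.5 mg/mL was added for 4 h, formazan dissolved in DMSO, and A570 read. IC50 given as mean ± SD of three independent experiments.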

A549 [14] = assay: Induction of apoptosis in human A549 cells assessed as necrotic cells at 90 nM after 12 hrs by Annexin-V FITC/propidium iodide staining based flow cytometric analysis (reference value: 1.28%); type: functional
A549 [15] = assay: Cell cycle arrest in human A549 cells assessed as accumulation at G1 phase at 60 nM after 24 hrs by propidium iodide/RNase A staining-based flow cytometric analysis (reference value: 57.41%); type: functional
SH-SY5Y = assay: Antiproliferative activity against human SH-SY5Y cells assessed as reduction in cell viability measured after 72 hrs by MTT assay; type: functional, cell-based; method in brief: as §2
A549 [16] = assay: Cell cycle arrest in human A549 cells assessed as accumulation at G2 phase at 30 nM after 24 hrs by propidium iodide/RNase A staining-based flow cytometric analysis (reference value: 30.02%); type: functional

Compound: COc1cc(C[C@H]2NC(=O)[C@H](C(C)C)N(C)C(=O)/C(C)=C/C[C@@H](OC)/C(C)=C/C=C/[C@@H](C)[C@@H](c3ccccc3)OC(=O)[C@H](C(C)C)NC2=O)ccc1O
- Activity (A549 [1]): Dose-dependent effect
- Activity (A549 [2]): 57.73%
- Activity (A549 [3]): 3.55%
- Activity (A549 [4]): Active
- Activity (A549 [5]): 49.14%
- inhibition (A549 [6]): Active
- Activity (A549 [7]): 3.55%
- viability at 0.06 µM (A549 [8]): 92.3%
- Activity (A549 [9]): 13.6%
- Activity (A549 [10]): 4.46%
- Activity (A549 [11]): 29.03%
- Activity (A549 [12]): 5.08%
- Activity (A549 [13]): Dose-dependent effect
- IC50 (MDA-MB-231): 12.5 nM
- Activity (A549 [14]): 12.85%
- Activity (A549 [15]): 44.44%
- IC50 (SH-SY5Y): 9.6 nM
- Activity (A549 [16]): 37.66%
